The source made the active and inactive calls. No cut-off for these calls is given here.
Experiments:
[1] = biological target: T1, Metabotropic glutamate receptor 2 (Homo sapiens, UniProt Q14416); experiment: Displacement of [3H]LY341495 from human recombinant mGluR2 in RGT cells; assay type: cell-based
[2] = biological target: T1, Metabotropic glutamate receptor 2; experiment: Agonist activity at human mGluR2 assessed as effect on cAMP production in RGT cells; assay type: functional, cell-based
Summary of the method: (§1)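 cAMP second-messenger responses measured in RGT cells. These are non-neuronal AV12-664 cells coexpressing the glutamate transporter GLAST, to minimize glutamate activity, plus the recombinant human receptor (mGlu2, mGlu3 or mGlu8). Agonist EC50 determined.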

[3] = biological target: T2, Metabotropic glutamate receptor 3 (Homo sapiens, UniProt Q14832); experiment: Agonist activity at human mGluR3 assessed as effect on cAMP production in RGT cells; assay type: functional, cell-based; summary of the method: as §1
[4] = biological target: Metabotropic glutamate receptor 8 (Homo sapiens, UniProt O00222); experiment: Agonist activity at human mGluR8 assessed as effect on cAMP production in RGT cells; assay type: functional, cell-based; summary of the method: as §1
[5] = biological target: T2, Metabotropic glutamate receptor 3; experiment: Displacement of [3H]LY341495 from human recombinant mGluR3 in RGT cells; assay type: cell-based
Summary of the method: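 Radioligand binding on membranes carrying recombinant human mGlu2 or mGlu3, displacing the antagonist [3H]LY341495. Ki was calculated from IC50 by the Cheng-Prusoff equation. Values are the mean of at least three separate experiments.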

[6] = biological target: Metabotropic glutamate receptor 5 (Homo sapiens) (UniProt P41594); experiment: Agonist activity at human mGluR5a assessed as effect on cAMP production in RGT cells upto 100 uM; assay type: functional, cell-based
Summary of the method: (§2)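 Compounds were tested at concentrations up to 100 µM for agonist or antagonist effects. Assays used RGT cells, which are AV12-664 cells coexpressing GLAST and recombinant human mGlu1a, mGlu5a, mGlu4a or mGlu7a.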

[7] = biological target: Metabotropic glutamate receptor 7 (Homo sapiens) (UniProt Q14831); experiment: Antagonist activity against human mGluR7a assessed as effect on cAMP production in RGT cells upto 100 uM; assay type: functional, cell-based; summary of the method: as §2
[8] = biological target: Metabotropic glutamate receptor 7 (Homo sapiens) (UniProt Q14831); experiment: Agonist activity at human mGluR7a assessed as effect on cAMP production in RGT cells upto 100 uM; assay type: functional, cell-based; summary of the method: as §2
[9] = biological target: Metabotropic glutamate receptor 5 (Homo sapiens) (UniProt P41594); experiment: Antagonist activity against human mGluR5a assessed as effect on cAMP production in RGT cells upto 100 uM; assay type: functional, cell-based; summary of the method: as §2
[10] = biological target: Metabotropic glutamate receptor 4 (Homo sapiens) (UniProt Q14833); experiment: Antagonist activity against human mGluR4a assessed as effect on cAMP production in RGT cells upto 100 uM; assay type: functional, cell-based; summary of the method: as §2
[11] = biological target: Metabotropic glutamate receptor 4 (Homo sapiens) (UniProt Q14833); experiment: Agonist activity at human mGluR4a assessed as effect on cAMP production in RGT cells upto 100 uM; assay type: functional, cell-based; summary of the method: as §2
[12] = biological target: Metabotropic glutamate receptor 1 (Homo sapiens) (UniProt Q13255); experiment: Antagonist activity against human mGluR1a assessed as effect on cAMP production in RGT cells upto 100 uM; assay type: functional, cell-based; summary of the method: as §2
[13] = biological target: Metabotropic glutamate receptor 1 (Homo sapiens) (UniProt Q13255); experiment: Agonist activity at human mGluR1a assessed as effect on cAMP production in RGT cells upto 100 uM; assay type: functional, cell-based; summary of the method: as §2
Rattus norvegicus [14] = experiment: Plasma concentration in Fischer 344 rat at 10 mg/kg, po after 6 hrs; assay type: ADME, organism-based; set-up: dose 10 mg/kg, route oral; details: in vivo
Summary of the method: (§3)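 Plasma levels in fasted male Fischer 344 rats after a 10 mg/kg oral dose in pH 7 water (NaOH), quantified by positive-ion electrospray LC/MS/MS. Main protocol sampled at 0.08/0.25–24 h, n=3 rats per time point. A variant oral-only arm used n=6 rats with samples at 0.5, 1, 2, 3, 4 and 6 h.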

Rattus norvegicus [15] = experiment: Plasma concentration in Fischer 344 rat at 10 mg/kg, po after 0.5 hrs; assay type: ADME, organism-based; set-up: dose 10 mg/kg, route oral; details: in vivo; summary of the method: as §3
Rattus norvegicus [16] = experiment: Plasma concentration in Fischer 344 rat at 10 mg/kg, po after 2 hrs; assay type: ADME, organism-based; set-up: dose 10 mg/kg, route oral; details: in vivo; summary of the method: as §3
Rattus norvegicus [17] = experiment: Plasma concentration in Fischer 344 rat at 10 mg/kg, po after 3 hrs; assay type: ADME, organism-based; set-up: dose 10 mg/kg, route oral; details: in vivo; summary of the method: as §3
Rattus norvegicus [18] = experiment: (§4) AUC (0-24h) in Fischer 344 rat at 10 mg/kg, po; assay type: ADME, organism-based, Plasma; set-up: time < 24 hr, dose 10 mg/kg, route oral; details: rat, in vivo, 24 h
Summary of the method: (§5)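 Male Fischer 344 rats fasted overnight, food returned 4 h post dose, water ad libitum. Doses were in water brought to pH 7 with NaOH, given i.v. (2.5 or 10 mg/kg) or p.o. (10 mg/kg). Nine rats per dose group, three per time point, with blood taken over 0.08–24 h. Plasma measured by LC/MS/MS.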

Rattus norvegicus [19] = experiment: Cmax in Fischer 344 rat at 10 mg/kg, po; assay type: ADME, organism-based; set-up: dose 10 mg/kg, route oral; details: in vivo; summary of the method: as §5
Rattus norvegicus [20] = experiment: Plasma concentration in Fischer 344 rat at 10 mg/kg, po after 1 hrs; assay type: ADME, organism-based; set-up: dose 10 mg/kg, route oral; details: in vivo; summary of the method: as §3
Rattus norvegicus [21] = experiment: Plasma concentration in Fischer 344 rat at 10 mg/kg, po after 4 hrs; assay type: ADME, organism-based; set-up: dose 10 mg/kg, route oral; details: in vivo; summary of the method: as §3
Rattus norvegicus [22] = experiment: (§6) Tmax in Fischer 344 rat at 10 mg/kg, po; assay type: ADME, organism-based; set-up: dose 10 mg/kg, route oral; details: rat, in vivo; summary of the method: as §5
Rattus norvegicus [23] = experiment: Reduction of PCP-induced ambulations in Sprague-Dawley rat at 10 mg/kg, po; assay type: functional; set-up: scale not given: the % may be the effect or the level left
Summary of the method: (§7)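 Male Sprague-Dawley rats (225-274 g) fasted 12-18 h and habituated 30 min to the test cage. Test drug or vehicle was given orally 2 h before PCP (5 mg/kg s.c.) or 0.9% NaCl. Horizontal photobeam breaks were counted over 60 min, n=8-13 per group.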

[24] = AUC (0-24h) in Fischer 344 rat at 2.5 mg/kg, iv; assay type: ADME, organism-based; set-up: time < 24 hr, dose 2.5 mg/kg, route intravenous; details: plasma; summary of the method: as §5
[25] = Plasma concentration in Fischer 344 rat after 8 hrs; assay type: ADME, organism-based; summary of the method: as §3
Rattus norvegicus [26] = experiment: Reduction of PCP-induced ambulations in Sprague-Dawley rat at 3 mg/kg, po; assay type: functional; set-up: scale not given: the % may be the effect or the level left; summary of the method: as §7
[27] = Tmax in Fischer 344 rat at 2.5 mg/kg, iv; assay type: ADME, organism-based; set-up: dose 2.5 mg/kg, route intravenous; details: in vivo; summary of the method: as §5
Rattus norvegicus [28] = experiment: Cmax in Fischer 344 rat at 2.5 mg/kg, iv; assay type: ADME, organism-based; set-up: dose 2.5 mg/kg, route intravenous; details: in vivo; summary of the method: as §5
[29] = as §4; assay type: ADME, organism-based, Plasma; set-up: time < 24 hr, dose 10 mg/kg, route oral; details: Fischer 344, rat, plasma; summary of the method: as §5
[30] = Plasma concentration in Fischer 344 rat after 3 hrs; assay type: ADME, organism-based; summary of the method: as §3
[31] = Plasma concentration in Fischer 344 rat after 1 hr; assay type: ADME, organism-based; summary of the method: as §3
Rattus norvegicus [32] = experiment: Inhibition of PCP-induced ambulations in Sprague-Dawley rat after oral administration; assay type: functional; summary of the method: as §7
[33] = Oral bioavailability in Fischer 344 rat at 10 mg/kg, po; assay type: ADME, organism-based; details: in vivo; summary of the method: as §5
[34] = as §6; assay type: ADME, organism-based; set-up: dose 10 mg/kg, route oral; details: Fischer 344, rat, in vivo; summary of the method: as §5
Rattus norvegicus [35] = experiment: AUC (0-24h) in Fischer 344 rat at 10 mg/kg, po; details: in vivo

T1 sequence (Q14416 whole entry): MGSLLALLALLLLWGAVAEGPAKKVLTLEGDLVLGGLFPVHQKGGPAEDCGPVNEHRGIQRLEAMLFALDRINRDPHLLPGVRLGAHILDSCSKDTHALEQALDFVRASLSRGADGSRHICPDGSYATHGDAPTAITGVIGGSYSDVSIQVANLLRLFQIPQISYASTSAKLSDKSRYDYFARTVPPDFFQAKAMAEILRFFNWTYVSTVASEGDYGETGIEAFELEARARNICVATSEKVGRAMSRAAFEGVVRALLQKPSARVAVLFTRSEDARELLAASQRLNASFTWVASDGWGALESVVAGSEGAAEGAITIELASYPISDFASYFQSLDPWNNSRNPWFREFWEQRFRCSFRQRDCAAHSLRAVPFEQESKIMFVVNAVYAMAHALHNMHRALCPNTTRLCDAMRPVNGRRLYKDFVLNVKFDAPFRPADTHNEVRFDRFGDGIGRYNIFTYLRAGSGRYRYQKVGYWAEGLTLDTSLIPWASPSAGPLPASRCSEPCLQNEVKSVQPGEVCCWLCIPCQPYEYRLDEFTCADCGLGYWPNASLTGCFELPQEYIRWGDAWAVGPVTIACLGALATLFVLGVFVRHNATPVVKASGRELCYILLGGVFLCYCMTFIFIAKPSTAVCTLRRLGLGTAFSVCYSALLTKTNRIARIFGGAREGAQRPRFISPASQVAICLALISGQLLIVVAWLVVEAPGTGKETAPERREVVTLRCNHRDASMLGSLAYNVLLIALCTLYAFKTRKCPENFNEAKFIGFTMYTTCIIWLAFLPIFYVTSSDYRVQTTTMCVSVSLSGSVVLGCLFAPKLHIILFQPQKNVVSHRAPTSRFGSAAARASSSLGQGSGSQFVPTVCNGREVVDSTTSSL
Metabotropic glutamate receptor 7 (Homo sapiens), sequence (Q14831 whole entry): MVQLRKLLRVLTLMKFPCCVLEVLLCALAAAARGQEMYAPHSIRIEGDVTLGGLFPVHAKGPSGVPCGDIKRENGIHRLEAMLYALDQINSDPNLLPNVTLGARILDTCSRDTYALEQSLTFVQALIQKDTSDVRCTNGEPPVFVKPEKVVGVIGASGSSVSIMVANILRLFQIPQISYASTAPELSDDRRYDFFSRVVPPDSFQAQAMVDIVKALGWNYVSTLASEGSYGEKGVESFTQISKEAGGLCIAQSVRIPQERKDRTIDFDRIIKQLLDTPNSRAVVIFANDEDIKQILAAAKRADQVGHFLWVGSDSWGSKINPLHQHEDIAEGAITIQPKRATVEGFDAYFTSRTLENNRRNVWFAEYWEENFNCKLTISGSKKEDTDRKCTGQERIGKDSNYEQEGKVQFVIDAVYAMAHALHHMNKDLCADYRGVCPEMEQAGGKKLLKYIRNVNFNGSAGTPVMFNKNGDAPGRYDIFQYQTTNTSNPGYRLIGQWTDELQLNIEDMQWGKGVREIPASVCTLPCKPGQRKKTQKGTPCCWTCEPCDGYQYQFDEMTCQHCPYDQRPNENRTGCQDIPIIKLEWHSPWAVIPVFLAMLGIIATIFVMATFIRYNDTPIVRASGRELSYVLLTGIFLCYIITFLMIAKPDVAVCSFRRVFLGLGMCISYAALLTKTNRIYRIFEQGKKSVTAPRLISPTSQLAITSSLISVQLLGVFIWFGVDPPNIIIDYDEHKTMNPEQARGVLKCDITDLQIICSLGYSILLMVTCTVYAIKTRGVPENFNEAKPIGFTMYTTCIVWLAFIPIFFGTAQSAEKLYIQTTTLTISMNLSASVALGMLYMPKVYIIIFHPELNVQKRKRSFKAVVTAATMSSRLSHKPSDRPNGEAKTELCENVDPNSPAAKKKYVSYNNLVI
Metabotropic glutamate receptor 1 (Homo sapiens), sequence (Q13255 19-1194 limits assumed): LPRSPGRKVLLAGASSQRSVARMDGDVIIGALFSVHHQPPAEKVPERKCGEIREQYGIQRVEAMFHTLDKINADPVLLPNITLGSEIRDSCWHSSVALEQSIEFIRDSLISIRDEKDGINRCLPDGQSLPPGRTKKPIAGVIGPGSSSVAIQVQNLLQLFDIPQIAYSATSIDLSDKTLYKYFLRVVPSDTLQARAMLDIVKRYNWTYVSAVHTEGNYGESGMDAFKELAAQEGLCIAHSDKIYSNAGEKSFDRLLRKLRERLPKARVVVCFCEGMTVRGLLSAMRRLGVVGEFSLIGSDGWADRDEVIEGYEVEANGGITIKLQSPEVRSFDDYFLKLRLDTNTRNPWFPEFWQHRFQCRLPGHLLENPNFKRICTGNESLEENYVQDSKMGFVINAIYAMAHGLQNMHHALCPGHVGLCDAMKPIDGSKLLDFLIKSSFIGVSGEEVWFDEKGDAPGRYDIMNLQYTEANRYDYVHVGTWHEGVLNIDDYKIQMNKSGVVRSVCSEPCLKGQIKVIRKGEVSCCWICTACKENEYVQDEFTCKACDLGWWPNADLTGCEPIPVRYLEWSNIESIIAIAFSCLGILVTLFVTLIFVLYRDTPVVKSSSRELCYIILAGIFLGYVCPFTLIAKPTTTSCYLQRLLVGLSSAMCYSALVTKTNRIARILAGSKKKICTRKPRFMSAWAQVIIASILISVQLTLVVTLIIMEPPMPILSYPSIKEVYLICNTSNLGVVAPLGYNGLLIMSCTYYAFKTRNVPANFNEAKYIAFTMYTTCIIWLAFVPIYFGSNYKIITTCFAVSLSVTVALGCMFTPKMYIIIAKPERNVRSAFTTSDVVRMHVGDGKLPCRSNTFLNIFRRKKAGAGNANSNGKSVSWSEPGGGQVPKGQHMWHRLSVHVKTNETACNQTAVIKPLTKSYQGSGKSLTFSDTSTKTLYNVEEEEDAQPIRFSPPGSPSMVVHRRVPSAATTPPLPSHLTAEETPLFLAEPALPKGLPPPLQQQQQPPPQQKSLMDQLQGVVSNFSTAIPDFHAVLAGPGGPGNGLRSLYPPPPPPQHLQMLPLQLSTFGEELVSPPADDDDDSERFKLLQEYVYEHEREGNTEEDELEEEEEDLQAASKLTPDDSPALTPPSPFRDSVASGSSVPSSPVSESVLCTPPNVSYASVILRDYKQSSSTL
Metabotropic glutamate receptor 4 (Homo sapiens), sequence (Q14833 whole entry): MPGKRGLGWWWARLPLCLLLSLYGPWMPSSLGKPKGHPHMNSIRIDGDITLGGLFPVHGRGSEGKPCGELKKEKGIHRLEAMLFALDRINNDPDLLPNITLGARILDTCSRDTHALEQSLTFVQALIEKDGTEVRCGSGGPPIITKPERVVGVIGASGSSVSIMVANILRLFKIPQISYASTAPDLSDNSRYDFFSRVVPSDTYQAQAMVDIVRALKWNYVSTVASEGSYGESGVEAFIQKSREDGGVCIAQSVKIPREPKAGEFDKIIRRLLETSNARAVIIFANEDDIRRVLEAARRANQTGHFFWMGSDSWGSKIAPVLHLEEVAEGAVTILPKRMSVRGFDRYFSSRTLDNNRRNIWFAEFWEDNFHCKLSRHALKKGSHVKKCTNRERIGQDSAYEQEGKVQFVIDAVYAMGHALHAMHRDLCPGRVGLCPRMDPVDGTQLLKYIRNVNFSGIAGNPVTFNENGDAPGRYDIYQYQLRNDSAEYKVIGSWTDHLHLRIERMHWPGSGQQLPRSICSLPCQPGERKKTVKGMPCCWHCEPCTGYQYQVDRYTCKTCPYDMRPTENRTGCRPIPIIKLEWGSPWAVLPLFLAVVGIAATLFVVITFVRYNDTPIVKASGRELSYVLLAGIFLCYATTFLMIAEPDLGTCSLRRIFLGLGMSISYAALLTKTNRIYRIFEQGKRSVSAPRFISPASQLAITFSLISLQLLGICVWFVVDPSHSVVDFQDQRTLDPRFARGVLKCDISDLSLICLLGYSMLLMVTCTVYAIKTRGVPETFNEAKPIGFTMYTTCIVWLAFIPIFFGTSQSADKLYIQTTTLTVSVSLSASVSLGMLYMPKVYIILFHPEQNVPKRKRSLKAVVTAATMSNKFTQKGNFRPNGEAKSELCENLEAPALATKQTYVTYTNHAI
T2 sequence (Q14832 whole entry): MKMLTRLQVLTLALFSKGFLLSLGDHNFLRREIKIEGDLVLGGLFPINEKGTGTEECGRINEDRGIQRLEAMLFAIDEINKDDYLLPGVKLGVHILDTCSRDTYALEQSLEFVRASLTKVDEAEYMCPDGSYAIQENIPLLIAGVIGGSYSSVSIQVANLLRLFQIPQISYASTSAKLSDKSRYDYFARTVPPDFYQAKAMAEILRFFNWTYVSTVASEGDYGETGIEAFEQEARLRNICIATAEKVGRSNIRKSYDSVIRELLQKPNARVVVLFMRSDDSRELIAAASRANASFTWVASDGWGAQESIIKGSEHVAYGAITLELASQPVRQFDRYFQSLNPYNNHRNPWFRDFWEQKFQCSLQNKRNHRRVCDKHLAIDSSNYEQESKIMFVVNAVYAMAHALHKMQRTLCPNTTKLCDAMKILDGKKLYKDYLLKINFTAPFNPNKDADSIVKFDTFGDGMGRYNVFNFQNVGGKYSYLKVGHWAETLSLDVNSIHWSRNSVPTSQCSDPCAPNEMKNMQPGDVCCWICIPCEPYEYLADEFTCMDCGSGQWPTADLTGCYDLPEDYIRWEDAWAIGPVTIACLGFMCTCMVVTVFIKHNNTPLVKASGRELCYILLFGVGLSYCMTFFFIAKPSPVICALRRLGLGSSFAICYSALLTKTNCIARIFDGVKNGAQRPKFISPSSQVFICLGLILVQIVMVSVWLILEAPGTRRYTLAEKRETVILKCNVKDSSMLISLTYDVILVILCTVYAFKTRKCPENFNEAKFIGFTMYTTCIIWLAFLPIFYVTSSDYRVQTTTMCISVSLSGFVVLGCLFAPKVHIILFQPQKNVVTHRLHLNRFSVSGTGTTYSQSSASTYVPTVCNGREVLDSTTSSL

EC50 [2] [nM] | EC50 [3] [nM] | EC50 [4] [µM] | Ki [5] [nM] | Activity [6] | Activity [7] | Activity [8] | Activity [9] | Activity [10] | Activity [11] | Activity [12] | Activity [13] | Cmax (Rattus norvegicus [19]) [µg/mL] | SMILES | other results
 |  |  |  | inactive | inactive | inactive | inactive | inactive | inactive | inactive | inactive |  | N[C@@]1(C(=O)O)C[S+]([O-])[C@H]2[C@H](C(=O)O)[C@H]21 (stereo in doubt; (-)-10) [listing 2 of 2 here] | 
 |  |  |  |  |  |  |  |  |  |  |  | 0.4 | N[C@@]1(C(=O)O)C[S+]([O-])[C@H]2[C@H](C(=O)O)[C@H]21 (stereo in doubt; (-)-11) [listing 1 of 2 here] | Cp (Rattus norvegicus [14]): 71.8 ng/mL; Cp (Rattus norvegicus [15]): 325 ng/mL; Cp (Rattus norvegicus [16]): 258 ng/mL; Cp (Rattus norvegicus [17]): 229 ng/mL; AUC (Rattus norvegicus [18]): 1.1 µg·h/mL; Cp (Rattus norvegicus [20]): 367 ng/mL; Cp (Rattus norvegicus [21]): 77 ng/mL; Tmax (Rattus norvegicus [22]): 1 h
 |  |  |  |  | inactive |  | inactive | inactive |  | inactive |  |  | N[C@@]1(C(=O)O)C[S+]([O-])[C@H]2[C@H](C(=O)O)[C@H]21 (stereo in doubt; (-)-11) [listing 2 of 2 here] | 

The remaining lines, values behind:

SMILES | EC50 [2] [nM] | EC50 [3] [nM] | EC50 [4] [µM] | Ki [5] [nM] | Activity [6] | Activity [7] | Activity [8] | Activity [9] | Activity [10] | Activity [11] | Activity [12] | Activity [13] | Cmax (Rattus norvegicus [19]) [µg/mL] | other results
N[C@@]1(C(=O)O)C[S+]([O-])[C@H]2[C@H](C(=O)O)[C@H]21 (stereo in doubt; (-)-10) [listing 1 of 2 here] | 18.1 | 210 | > 100 | 447 |  |  |  |  |  |  |  |  |  | Ki [1]: 508 nM
N[C@@]1(C(=O)O)CS(=O)(=O)[C@H]2[C@H](C(=O)O)[C@H]21 [LY404039] | 23.4 | 48 | 47.8 | 92 | inactive | inactive | inactive | inactive | inactive | inactive | inactive | inactive | 4 | Activity (Rattus norvegicus [23]): 91%; AUC(0-t) at 24 h [24]: 2900 ng·h/mL; concentration at 8 h [25]: < 10 ng/mL; Activity (Rattus norvegicus [26]): 91%; Tmax [27]: 0 h; Cmax (Rattus norvegicus [28]): 7.5 µg/mL; AUC(0-t) at 24 h [29]: 7200 ng·h/mL; concentration at 3 h [30]: > 500 ng/mL; concentration at 1 h [31]: 4000 ng/mL; ED50 (Rattus norvegicus [32]): 2.5 mg/kg; bioavailability [33]: 63%; Tmax [34]: 1 h; AUC (Rattus norvegicus [35]): 7.2 µg/mL
